Source: paper PMC10125337 (ACS Bio & Med Chem Au, 2023)
Where a SMILES comes first, the peptide text is derived from it. Where no end group is shown, it is not given here. [ ]: non-standard residue; d: D form.

Key:
[1] = MTT cell viability; type: cell-based; conditions: rat, NGF-differentiated PC-12-derived neurons
Procedure, shortened: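 PC-12 cells seeded at 1×10^4/well and grown 24 h at 37 °C, 5% CO2. At 50–60% confluence they were differentiated with 100 ng/mL NGF in DMEM with reduced horse serum. Test peptide (5–160 μM) was added for 24 h. MTT (5 mg/mL in PBS) was added for 4 h at 37 °C, and formazan was dissolved in DMSO/methanol 1:1. A570 was read; viability = (treated − blank)/(control − blank) × 100.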

[2] = biological target: T1, Aβ42 peptide (Homo sapiens, UniProt P05067); test: FTIR spectroscopy of β-sheet content; conditions: Aβ42 20 µM + peptide 20 µM, PBS pH 7.4, 37 °C, 7 days; β-sheet 1610–1640, α-helix 1640–1660 cm^–1
[3] = Serum stability; type: in vitro ADME; conditions: human, 50% human serum
Procedure, shortened: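 Test peptide at 150 μM final in 50% human serum, 37 °C. Aliquots were taken at 0, 6, 12, 24, 48 and 72 h and mixed 1:1 with acetonitrile to precipitate serum proteins. Samples were held 30 min at 4 °C, then centrifuged at 10,000 rpm for 30 min at 4 °C. The supernatant was analysed by RP-HPLC for percentage of intact peptide. Compound-free serum served as blank.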

[4] = biological target: T1, Aβ42 peptide; test: HR-TEM of fibril formation; conditions: for Aβ42 fibril structure after coincubation (HR-TEM): Aβ42 coincubated with peptide at 37 °C for 7 days; for fibril formation of the peptide incubated alone (HR-TEM): 7 days, 37 °C
[5] = biological target: T1, Aβ42 peptide; test: ThT fluorescence assay of Aβ42 aggregation inhibition; type: biochemical; conditions: 72 h, 37 °C; for inhibition of Aβ42 aggregation (ThT assay): peptide 5 µM + Aβ42 5 µM; for inhibition of Aβ42 peptide aggregation (ThT assay): peptide 160 µM + Aβ42 5 µM
[6] = tested on: Aβ42-induced apoptosis in PC-12-derived neurons; test: Apoptosis assay; type: cell-based, rat; conditions: Aβ42 10 µM + NT peptide 10 µM, 24 h, n = 3
[7] = biological target: amyloid beta (1–42) peptide (human); test: ITC
Chain of amyloid beta (1–42) peptide (human) (P05067 672-713): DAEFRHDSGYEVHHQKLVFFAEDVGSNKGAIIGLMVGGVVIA

T1 sequence (P05067 672-713): as above

CC(C)C[C@@H](N)C(=O)N[C@H](Cc1ccccc1)C(=O)N[C@H](Cc1ccccc1)C(=O)N[C@H](C)C(=O)N[C@H](CCC(=O)O)C(N)=O [NT-08] (H-[dL][dF][dF][dA][dE]-NH2)
viability at 24 h, 160 µM [1]: 50.1%

CC(C)C[C@@H](N)C(=O)N[C@H](CC(C)C)C(=O)N[C@H](Cc1ccccc1)C(=O)N[C@H](Cc1ccccc1)C(=O)N[C@H](C)C(N)=O [NT-06] (H-[dL][dL][dF][dF][dA]-NH2)
viability at 24 h, 160 µM [1]: 71.7%

CC(C)C[C@@H](N)C(=O)N[C@H](CC(C)C)C(=O)N[C@H](Cc1ccccc1)C(=O)N[C@H](Cc1ccccc1)C(N)=O [NT-07] (H-[dL][dL][dF][dF]-NH2)
viability at 24 h, 160 µM [1]: 42.5%

CC(C)C[C@@H](N)C(=O)N1CCC[C@@H]1C(=O)N[C@H](Cc1ccccc1)C(=O)N[C@H](Cc1ccccc1)C(=O)N[C@H](C)C(=O)N[C@H](CCC(=O)O)C(N)=O [NT-13] (H-[dL][dP][dF][dF][dA][dE]-NH2)
FTIR C=O amide peak of Aβ42 treated with peptide [2]: 1645.94 cm^–1
remaining at 72 h, 150 μM [3]: 90.4%
Aβ42 fibril structure after coincubation (HR-TEM) [4]: Absence of the fibril structure
fibril formation of the peptide incubated alone (HR-TEM) [4]: no fibril formation was observed
inhibition of Aβ42 aggregation (ThT assay) [5]: 48.41%
inhibition of Aβ42 peptide aggregation (ThT assay) [5]: ~79.88%
apoptotic cells (PI fluorescence intensity) [6]: 4.13 fold

CC(C)C[C@@H](NC(=O)[C@H](N)CCCCN)C(=O)N[C@@H](C(=O)N[C@H](Cc1ccccc1)C(=O)N[C@H](Cc1ccccc1)C(N)=O)C(C)C [NT-15, reference compound]
inhibition of Aβ42 aggregation (ThT assay) [5]: 41.87%

CC(C)C[C@@H](NC(=O)[C@H](N)CCCCN)C(=O)N[C@H](CC(C)C)C(=O)N[C@H](Cc1ccccc1)C(=O)N[C@H](Cc1ccccc1)C(=O)N[C@H](C)C(N)=O [NT-02] (H-[dK][dL][dL][dF][dF][dA]-NH2)
FTIR C=O amide peak of Aβ42 treated with peptide [2]: 1642.76 cm^–1
remaining at 72 h, 150 μM [3]: 95.5%
Aβ42 fibril structure after coincubation (HR-TEM) [4]: Absence of the fibril structure
fibril formation of the peptide incubated alone (HR-TEM) [4]: no fibril formation was observed
inhibition of Aβ42 aggregation (ThT assay) [5]: 57.61%
inhibition of Aβ42 peptide aggregation (ThT assay) [5]: about 78.96%
apoptotic cells (PI fluorescence intensity) [6]: 2.84 fold

CC(C)C[C@@H](NC(=O)[C@H](N)CCCCN)C(=O)N[C@H](CC(C)C)C(=O)N[C@H](Cc1ccccc1)C(=O)N[C@H](Cc1ccccc1)C(N)=O [NT-03] (H-[dK][dL][dL][dF][dF]-NH2)
remaining at 72 h, 150 μM [3]: 91.6%
Aβ42 fibril structure after coincubation (HR-TEM) [4]: Absence of the fibril structure
fibril formation of the peptide incubated alone (HR-TEM) [4]: no fibril formation was observed
inhibition of Aβ42 aggregation (ThT assay) [5]: 54.26%
inhibition of Aβ42 peptide aggregation (ThT assay) [5]: ~80.63%
apoptotic cells (PI fluorescence intensity) [6]: 6.21 fold

B1: NT-02 (peptide)
peptide: [dK][dL][dL][dF][dF][dA]-NH2
modifications: N-terminus assumed
SMILES: CC(C)C[C@@H](NC(=O)[C@H](N)CCCCN)C(=O)N[C@H](CC(C)C)C(=O)N[C@H](Cc1ccccc1)C(=O)N[C@H](Cc1ccccc1)C(=O)N[C@H](C)C(N)=O
Ka [7]: 2.25e+06 M⁻¹

B2: NT-13 (peptide)
peptide: [dL][dP][dF][dF][dA][dE]-NH2
modifications: N-terminus assumed
SMILES: CC(C)C[C@@H](N)C(=O)N1CCC[C@@H]1C(=O)N[C@H](Cc1ccccc1)C(=O)N[C@H](Cc1ccccc1)C(=O)N[C@H](C)C(=O)N[C@H](CCC(=O)O)C(N)=O
Ka [7]: 142000 M⁻¹

B3: NT-03 (peptide)
peptide: [dK][dL][dL][dF][dF]-NH2
modifications: N-terminus assumed
SMILES: CC(C)C[C@@H](NC(=O)[C@H](N)CCCCN)C(=O)N[C@H](CC(C)C)C(=O)N[C@H](Cc1ccccc1)C(=O)N[C@H](Cc1ccccc1)C(N)=O
Ka [7]: 3.47e+06 M⁻¹
